Laboratory results as given in ChEMBL document CHEMBL1140788, “Development of CXCR3 antagonists. Part 3: Tropenyl and homotropenyl-piperidine urea derivatives” (Bioorg Med Chem Lett, 2008).
In brackets after ≈: the same amount, converted by molar mass. Activity calls are given as the source filed them. The rule behind the calls is not given here.

Legend:
[1] = target: T1, C-X-C chemokine receptor type 3 (Mus musculus, UniProt O88410); assay: Antagonist activity at mouse CXCR3; format: functional
T1 sequence (O88410 whole entry): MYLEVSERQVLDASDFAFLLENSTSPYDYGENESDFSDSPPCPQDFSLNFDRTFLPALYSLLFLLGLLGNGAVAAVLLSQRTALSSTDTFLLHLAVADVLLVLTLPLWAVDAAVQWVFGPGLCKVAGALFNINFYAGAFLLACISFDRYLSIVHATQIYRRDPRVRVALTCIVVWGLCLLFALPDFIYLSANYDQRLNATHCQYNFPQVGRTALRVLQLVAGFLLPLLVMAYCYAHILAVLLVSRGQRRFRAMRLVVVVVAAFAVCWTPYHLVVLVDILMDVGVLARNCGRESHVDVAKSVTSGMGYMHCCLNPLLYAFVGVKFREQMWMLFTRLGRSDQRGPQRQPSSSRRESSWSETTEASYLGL

[2] = Intrinsic clearance in human liver microsomes at 0.5 uM; format: ADME, Microsome
[3] = Distribution coefficient, log D at pH 7.4; format: physicochemical; conditions: octanol/water
Summary of the method: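 Octanol–water partition at pH 7.4.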

[4] = target: T2, C-X-C chemokine receptor type 3 (Homo sapiens, UniProt P49682); assay: Antagonist activity at human CXCR3 by [35S]GTP-gamma-S binding assay; format: functional
T2 sequence (P49682 whole entry): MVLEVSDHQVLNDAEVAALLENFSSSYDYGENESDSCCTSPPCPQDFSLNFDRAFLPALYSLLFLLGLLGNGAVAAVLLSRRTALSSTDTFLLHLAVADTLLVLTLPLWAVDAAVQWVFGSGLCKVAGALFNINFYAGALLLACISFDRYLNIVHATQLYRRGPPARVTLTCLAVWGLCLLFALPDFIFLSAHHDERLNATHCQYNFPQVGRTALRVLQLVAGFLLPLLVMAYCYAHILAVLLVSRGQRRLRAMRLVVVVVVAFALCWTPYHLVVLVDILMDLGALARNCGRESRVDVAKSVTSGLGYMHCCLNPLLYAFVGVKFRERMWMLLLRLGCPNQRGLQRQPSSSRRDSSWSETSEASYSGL

[5] = organism: Mus musculus; assay: In vitro inhibition of CXCL11-induced mouse CXCR3 receptor internalization in mouse T cells in presence of 90% naive mouse plasma; conditions: T-cell, read-out: pA2 (converted)
[6] = target: T3, Muscarinic acetylcholine receptor M1 (Homo sapiens, UniProt P11229); assay: Inhibition of muscarinic M1 receptor
T3 sequence (P11229 whole entry): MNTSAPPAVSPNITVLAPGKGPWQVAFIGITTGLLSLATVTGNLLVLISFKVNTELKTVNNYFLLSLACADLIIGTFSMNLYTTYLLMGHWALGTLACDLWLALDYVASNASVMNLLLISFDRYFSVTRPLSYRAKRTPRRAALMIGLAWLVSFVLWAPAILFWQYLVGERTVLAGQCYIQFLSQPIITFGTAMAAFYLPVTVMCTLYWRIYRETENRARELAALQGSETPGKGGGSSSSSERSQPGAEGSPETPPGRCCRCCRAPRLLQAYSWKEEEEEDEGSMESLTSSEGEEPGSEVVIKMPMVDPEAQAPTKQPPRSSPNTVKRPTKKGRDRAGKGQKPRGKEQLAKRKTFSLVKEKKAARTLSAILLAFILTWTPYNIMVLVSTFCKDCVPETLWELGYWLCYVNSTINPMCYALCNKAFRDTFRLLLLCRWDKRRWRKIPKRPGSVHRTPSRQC

[7] = target: Muscarinic acetylcholine receptor M3 (Homo sapiens, UniProt P20309); assay: Inhibition of muscarinic M3 receptor
[8] = Oral bioavailability in BALB/c mouse at 30 mg/kg; format: ADME, organism-based; conditions: in vivo
Summary of the method: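 Balb/c mice given 30 mg/kg orally; plasma concentrations followed over time, sampled from 0 to 16 h post dose.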

[9] = Inhibition of sodium channel
[10] = Solubility at pH 6.5 buffer; format: physicochemical
[11] = target: Cytochrome P450 2D6 (Homo sapiens, UniProt P10635); assay: Inhibition of CYP2D6; format: ADME
[12] = system: Mus musculus; assay: Ex vivo inhibition of CXCL11-induced mouse CXCR3 receptor internalization in mouse T cells at 30 mg/kg, po after 10 hrs; format: functional, organism-based; parameters: dose 30 mg/kg; conditions: T-cell
Summary of the method: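 Mice were dosed orally at 30 mg/kg, and plasma was taken at each timepoint after dosing. Activated murine T cells were incubated with that plasma, then stimulated with 3 nM CXCL11 (A75) for 60 min at 37 °C. Agonist was removed and surface CXCR3 was measured by flow cytometry.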

[13] = target: T4, Muscarinic acetylcholine receptor M2 (Homo sapiens, UniProt P08172); assay: Inhibition of muscarinic M2 receptor
T4 sequence (P08172 whole entry): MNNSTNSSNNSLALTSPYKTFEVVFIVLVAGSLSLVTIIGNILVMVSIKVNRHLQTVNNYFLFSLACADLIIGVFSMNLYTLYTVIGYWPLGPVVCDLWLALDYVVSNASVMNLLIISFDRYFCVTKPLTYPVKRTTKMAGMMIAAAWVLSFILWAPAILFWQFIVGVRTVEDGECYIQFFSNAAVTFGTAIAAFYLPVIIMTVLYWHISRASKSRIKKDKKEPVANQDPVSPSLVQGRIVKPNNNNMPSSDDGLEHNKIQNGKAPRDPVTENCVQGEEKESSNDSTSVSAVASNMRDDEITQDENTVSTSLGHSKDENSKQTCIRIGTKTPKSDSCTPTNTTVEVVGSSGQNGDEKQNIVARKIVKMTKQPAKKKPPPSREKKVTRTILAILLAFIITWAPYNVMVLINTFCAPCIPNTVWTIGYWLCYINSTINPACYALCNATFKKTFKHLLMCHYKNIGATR

[14] = target: T5, 5-hydroxytryptamine receptor 1A (Homo sapiens, UniProt P08908); assay: Inhibition of 5HT1A receptor
T5 sequence (P08908 whole entry): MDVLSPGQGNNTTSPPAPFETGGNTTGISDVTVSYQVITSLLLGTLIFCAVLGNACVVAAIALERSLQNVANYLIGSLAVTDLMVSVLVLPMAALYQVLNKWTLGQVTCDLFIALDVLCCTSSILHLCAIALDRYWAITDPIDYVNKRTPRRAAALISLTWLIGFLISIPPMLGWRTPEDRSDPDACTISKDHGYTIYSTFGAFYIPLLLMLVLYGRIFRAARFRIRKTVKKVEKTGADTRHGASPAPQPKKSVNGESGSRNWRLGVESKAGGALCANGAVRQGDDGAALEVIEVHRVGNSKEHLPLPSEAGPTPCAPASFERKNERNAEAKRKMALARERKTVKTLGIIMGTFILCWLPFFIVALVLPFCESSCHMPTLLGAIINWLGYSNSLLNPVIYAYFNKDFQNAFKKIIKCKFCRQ

[15] = target: 5-hydroxytryptamine receptor 5A (Homo sapiens, UniProt P47898); assay: Inhibition of 5HT5A receptor
[16] = organism: Homo sapiens; assay: Protein binding to human plasma; conditions: read-out: PPB
[17] = system: Mus musculus; assay: Ex vivo inhibition of CXCL11-induced mouse CXCR3 receptor internalization in mouse T cells at 30 mg/kg, po after 4 hrs; format: functional, organism-based; parameters: dose 30 mg/kg; conditions: T-cell
Summary of the method: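 Mice dosed orally at 30 mg/kg; plasma collected at timepoints post dose and incubated with activated murine T cells, then 3 nM CXCL11 (A75) for 60 min at 37 °C; agonist removed, surface CXCR3 measured by flow cytometry.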

[18] = Half life in mouse; format: ADME, organism-based; conditions: in vivo

Chain of Cytochrome P450 2D6 (P10635 whole entry): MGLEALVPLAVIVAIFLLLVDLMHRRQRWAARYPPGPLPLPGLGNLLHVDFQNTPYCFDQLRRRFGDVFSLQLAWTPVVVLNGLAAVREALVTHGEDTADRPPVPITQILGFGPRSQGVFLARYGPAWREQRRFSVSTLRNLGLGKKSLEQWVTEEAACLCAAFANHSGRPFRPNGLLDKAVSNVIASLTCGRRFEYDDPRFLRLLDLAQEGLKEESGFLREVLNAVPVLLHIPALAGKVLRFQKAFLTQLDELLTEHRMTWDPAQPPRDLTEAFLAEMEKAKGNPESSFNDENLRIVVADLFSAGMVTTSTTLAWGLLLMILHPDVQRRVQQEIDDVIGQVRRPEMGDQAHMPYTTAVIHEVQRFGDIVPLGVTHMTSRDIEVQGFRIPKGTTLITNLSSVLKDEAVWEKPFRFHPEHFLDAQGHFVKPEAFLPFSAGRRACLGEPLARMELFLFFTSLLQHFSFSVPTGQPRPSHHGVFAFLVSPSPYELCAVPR
Chain of Muscarinic acetylcholine receptor M3 (P20309 whole entry): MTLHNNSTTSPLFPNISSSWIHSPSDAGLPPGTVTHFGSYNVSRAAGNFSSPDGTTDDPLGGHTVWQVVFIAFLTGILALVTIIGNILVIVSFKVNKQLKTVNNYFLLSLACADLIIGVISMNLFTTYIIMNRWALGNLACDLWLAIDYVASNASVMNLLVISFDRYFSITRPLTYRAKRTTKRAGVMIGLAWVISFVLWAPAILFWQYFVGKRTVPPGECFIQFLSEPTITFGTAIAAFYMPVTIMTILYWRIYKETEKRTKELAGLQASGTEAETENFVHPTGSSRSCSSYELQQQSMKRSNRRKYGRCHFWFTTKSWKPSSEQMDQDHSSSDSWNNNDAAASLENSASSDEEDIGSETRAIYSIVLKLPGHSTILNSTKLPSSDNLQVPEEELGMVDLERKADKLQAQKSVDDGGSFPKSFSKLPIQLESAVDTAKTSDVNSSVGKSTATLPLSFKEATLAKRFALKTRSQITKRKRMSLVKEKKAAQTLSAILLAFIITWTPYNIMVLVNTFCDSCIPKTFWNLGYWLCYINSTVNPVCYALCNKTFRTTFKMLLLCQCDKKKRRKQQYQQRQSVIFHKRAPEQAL
Chain of 5-hydroxytryptamine receptor 5A (P47898 whole entry): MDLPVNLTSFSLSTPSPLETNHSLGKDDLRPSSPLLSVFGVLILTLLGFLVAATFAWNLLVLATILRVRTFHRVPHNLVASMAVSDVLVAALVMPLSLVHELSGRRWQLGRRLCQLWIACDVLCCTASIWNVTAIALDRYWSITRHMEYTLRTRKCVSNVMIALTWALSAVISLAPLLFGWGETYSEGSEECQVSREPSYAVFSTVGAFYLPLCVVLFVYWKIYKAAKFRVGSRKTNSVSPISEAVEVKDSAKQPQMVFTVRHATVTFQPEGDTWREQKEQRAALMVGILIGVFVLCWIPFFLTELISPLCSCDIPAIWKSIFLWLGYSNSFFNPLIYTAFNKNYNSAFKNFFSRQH

CC(C)(C)C(=O)N1C2C=C(CN3CCC(NC(=O)Nc4cc(F)cc(C(F)(F)F)c4)CC3)CC1CC2 (stereo not given)
Ki [1]: 100 nM | microsomal CLint at 0.5 µM [2]: 60 µL/min/mg | logD [3]: 4.2 | Ki [4]: 18 nM

CC(=O)N1C2C=C(CN3C4CCC3CC(NC(=O)Nc3cc(F)cc(C(F)(F)F)c3)C4)CC1CCC2 (stereo not given)
Kb [5]: 95.5 nM | Ki [6]: 230 nM | Ki [7]: 1200 nM | Ki [1]: 6 nM | microsomal CLint at 0.5 µM [2]: 7 µL/min/mg | logD [3]: 3.1 | bioavailability [8]: 70% | Ki [9]: 570 nM | solubility [10]: 40 µg/mL (≈ 78.7 µM) | Ki [11]: 15000 nM | Activity [12]: Active | Ki [13]: 280 nM | Ki [4]: 7 nM | Ki [14]: 280 nM | Ki [15]: 3000 nM

CC(C)(C)C(=O)N1CCC(CN2CCC(NC(=O)Nc3cc(C(F)(F)F)cc(C(F)(F)F)c3)CC2)CC1
microsomal CLint at 0.5 µM [2]: 80 µL/min/mg | logD [3]: 4.2 | fraction unbound [16]: 0.01 | solubility [10]: 45 µg/mL (≈ 83.9 µM) | Ki [4]: 60 nM

CC(=O)N1C2CCC1CC(CN1CCC(NC(=O)Nc3cc(F)cc(C(F)(F)F)c3)CC1)C2 (mixture of isomers)
Ki [1]: 650 nM | logD [3]: 2.8 | Ki [4]: 120 nM

CC(C)C(=O)N1C2C=C(CN3CCC(NC(=O)Nc4cc(F)cc(C(F)(F)F)c4)CC3)CC1CC2 (stereo not given)
Ki [1]: 180 nM | microsomal CLint at 0.5 µM [2]: 58 µL/min/mg | logD [3]: 3.9 | Ki [4]: 28 nM

CC(=O)N1C2C=C(CN3CCC(NC(=O)Nc4cc(F)cc(C(F)(F)F)c4)CC3)CC1CCC2 (stereo not given)
Kb [5]: 186 nM | Ki [1]: 38 nM | microsomal CLint at 0.5 µM [2]: 9 µL/min/mg | Activity [17]: Active | logD [3]: 3.4 | Ki [4]: 9 nM

CC(=O)N1C2C=C(CN3CCC(NC(=O)Nc4cc(F)cc(OC(C)C)c4)CC3)CC1CCC2 (stereo not given)
Ki [1]: 6 nM | microsomal CLint at 0.5 µM [2]: 50 µL/min/mg | logD [3]: 2.7 | Ki [4]: 3 nM

O=C(Nc1ccc2ccccc2c1)NC1CCN(C/C2=C/CCCCCC2)CC1
microsomal CLint at 0.5 µM [2]: 72 µL/min/mg | fraction unbound [16]: < 0.001 | bioavailability [8]: 1% | solubility [10]: 0.1 µg/mL (≈ 0.255 µM)

CC(=O)N1CCC(CN2CCC(NC(=O)Nc3cc(C(F)(F)F)cc(C(F)(F)F)c3)CC2)CC1
microsomal CLint at 0.5 µM [2]: 4.5 µL/min/mg | logD [3]: 3.1 | solubility [10]: 850 µg/mL (≈ 1720 µM) | Ki [4]: 180 nM

CCOC(=O)N1C2C=C(CN3CCC(NC(=O)Nc4cc(F)cc(C(F)(F)F)c4)CC3)CC1CC2 (stereo not given)
Ki [1]: 950 nM | microsomal CLint at 0.5 µM [2]: 48 µL/min/mg | logD [3]: 4.6 | Ki [4]: 190 nM

CC(C)(C)C(=O)N1C2C=C(CN3CCC(NC(=O)Nc4cc(F)cc(C(F)(F)F)c4)CC3)CC1CCC2 (stereo not given)
Ki [1]: 57 nM | microsomal CLint at 0.5 µM [2]: 74 µL/min/mg | logD [3]: 4.5 | Ki [4]: 10 nM

O=C(Nc1cc(F)cc(C(F)(F)F)c1)NC1CCN(CC2=CC3CCC(C2)N3C(=O)C2CC2)CC1 (stereo not given)
Ki [1]: 80 nM | microsomal CLint at 0.5 µM [2]: 9 µL/min/mg | logD [3]: 3.4 | Ki [4]: 20 nM

CC(=O)N1C2C=C(CN3CCC(NC(=O)Nc4cc(F)cc(C(F)(F)F)c4)CC3)CC1CC2 (stereo not given)
Ki [1]: 120 nM | microsomal CLint at 0.5 µM [2]: 11 µL/min/mg | logD [3]: 3 | Ki [4]: 27 nM

CC(=O)N1C2C=C(CN3CCC(NC(=O)Nc4cccc(OC(C)C)c4)CC3)CC1CCC2 (stereo not given)
Ki [1]: 33 nM | microsomal CLint at 0.5 µM [2]: 22 µL/min/mg | logD [3]: 2.5 | Ki [4]: 11 nM

CC1(C)[C@H]2CC=C(CN3CCC(NC(=O)Nc4cc(C(F)(F)F)cc(C(F)(F)F)c4)CC3)[C@@H]1C2
Ki [1]: 400 nM | microsomal CLint at 0.5 µM [2]: 82 µL/min/mg | logD [3]: 5.1 | fraction unbound [16]: 0.001 | solubility [10]: < 1 µg/mL | Ki [11]: 5000 nM | Ki [4]: 26 nM

CC(=O)c1cccc(NC(=O)NC2CCN(CC3=CC4CCCC(C3)N4C(C)=O)CC2)c1 (stereo not given)
microsomal CLint at 0.5 µM [2]: 10 µL/min/mg | logD [3]: 2.8 | Ki [4]: 280 nM

O=C(Nc1cc(C(F)(F)F)cc(C(F)(F)F)c1)NC1CCN(CCC2CCS(=O)(=O)C2)CC1 (stereo not given)
half-life [18]: 5.5 h | microsomal CLint at 0.5 µM [2]: 3.5 µL/min/mg | logD [3]: 2.8 | bioavailability [8]: 52% | solubility [10]: 1360 µg/mL (≈ 2710 µM) | Ki [4]: 1100 nM
